Sampled rows, rich in hits. Any-hit rate of the full collection: about 3.9%.
CRFR2-BP ag: agonists of CRF-BP/CRF-R2 complex, primary screen, cell-based, HEK293, calcium dye fluorescence, uHTS; activation, % at 13.2 µM; calcium dye fluorescence (FLIPR); percent of saturating CRF peptide response; CRF-binding protein / CRF receptor 2 complex (human); hit rate 0.46% among 350,000;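 active means activation of at least 50%, plus an integration ratio under a set limit after plate pattern correction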;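 further: plate controls were neutral control wells without compound for no effect and CRF at EC100 for full effect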
TAAR1 agonist: human TAAR1 agonists, primary screen, Fluo-8 calcium fluorescence, CHO RD-HGA16 cells | vehicle wells 0%, saturating PEA agonist 100% | activation, % at 3 µM | hit rate 0.99% among 360,000 | AID 624467, 2012;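 active means activation above the mean activation of all test compounds in the run plus 3 SD, cut at about 38% in these data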
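Signal – calcium-sensitive Fluo-8 signal, excitation 470-495, emission 515-575 nm · System – RD-HGA16 (CHO) cells co-expressing Gα16 and hTAAR1 · Incubation – 17-24 h seeding, 75 min 37 °C dye, 30 min RT · Compound dosing – 3 µM single concentration · Repeats – no replicates (n 1)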
TMEM16A act: TMEM16A chloride channel activators or potentiators, primary screen, cell-based, HTS | HEK293 TMEM16A/YFP-H148Q/I152L, iodide quench fluorescence; active compounds read low | B-score at 10 µM | hit rate 0.3% among 340,000;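 active means fluorescence-ratio B-score plate-corrected deviation score at least 3 library SD below zero, with starting fluorescence score within 5 deviations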;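 further: channel opened by trigger with iodide after compound preincubation; score built on the fluorescence ratio of max minus min over baseline; more negative score means more quench and so TMEM16A activation or potentiation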
Target sequence (Q8BHY3 whole entry, looked up): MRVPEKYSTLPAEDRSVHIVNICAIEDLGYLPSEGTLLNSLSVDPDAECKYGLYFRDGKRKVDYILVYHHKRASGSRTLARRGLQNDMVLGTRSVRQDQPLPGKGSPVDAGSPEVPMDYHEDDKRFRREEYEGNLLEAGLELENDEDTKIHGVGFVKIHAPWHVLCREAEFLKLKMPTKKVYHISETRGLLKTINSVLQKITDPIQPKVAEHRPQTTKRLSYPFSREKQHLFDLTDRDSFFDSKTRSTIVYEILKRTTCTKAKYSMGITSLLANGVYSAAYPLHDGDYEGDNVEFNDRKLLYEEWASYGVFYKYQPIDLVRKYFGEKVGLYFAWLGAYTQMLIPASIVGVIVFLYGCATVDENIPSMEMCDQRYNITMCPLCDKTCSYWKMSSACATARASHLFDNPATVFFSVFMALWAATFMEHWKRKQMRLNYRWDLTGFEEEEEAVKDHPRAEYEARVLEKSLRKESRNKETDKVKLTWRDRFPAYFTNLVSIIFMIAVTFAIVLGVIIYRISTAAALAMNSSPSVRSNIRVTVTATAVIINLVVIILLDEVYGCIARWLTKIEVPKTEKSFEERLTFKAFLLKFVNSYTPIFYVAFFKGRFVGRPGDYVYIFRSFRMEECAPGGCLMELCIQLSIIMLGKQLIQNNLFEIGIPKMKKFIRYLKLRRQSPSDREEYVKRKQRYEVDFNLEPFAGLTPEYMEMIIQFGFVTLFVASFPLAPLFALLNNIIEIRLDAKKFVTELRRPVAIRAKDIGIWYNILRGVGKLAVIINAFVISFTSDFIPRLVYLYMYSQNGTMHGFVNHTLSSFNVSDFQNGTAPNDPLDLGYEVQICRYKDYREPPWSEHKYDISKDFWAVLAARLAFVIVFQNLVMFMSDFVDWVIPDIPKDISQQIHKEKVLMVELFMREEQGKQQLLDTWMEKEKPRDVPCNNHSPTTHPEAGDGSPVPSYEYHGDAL
TAAR1 antag: human TAAR1 antagonists, primary screen, Fluo-8 calcium fluorescence, CHO RD-HGA16 cells; Trace amine-associated receptor 1 (Homo sapiens), Q96RJ0; antagonist; inhibition, % at 3 µM; hit rate 1.5% among 360,000;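 active means inhibition above a per-plate cutoff, the mean inhibition of test compounds on that plate plus 3 SD, cut at about 49% in these data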;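 further: 0% = DMSO plus EC80 beta-PEA response and 100% = DMSO alone without agonist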
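Assay system: CHO-derived RD-HGA16 cells stably expressing human TAAR1 plus Gα16. Timing: 140 s kinetic read after compound, 140 s after agonist. Technique: kinetic Fluo-8 calcium fluorescence measurement. Measure: % inhibition of agonist calcium response.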
CRFR2-BP antag: antagonists of CRF-BP/CRF-R2 complex, primary screen, cell-based, HEK293, calcium dye fluorescence, uHTS. CRF-induced calcium fluorescence. hit rate 0.59% among 350,000. inhibition, % at 11.8 µM. AID 588475, 2011;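 active means inhibition of the ligand-induced calcium signal above about 50% at the single tested concentration, limit read from the data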
ANO1 block: TMEM16A chloride channel inhibitors, primary screen, cell-based, HTS; Anoctamin-1 (Mus musculus), Q8BHY3; HEK293 TMEM16A/YFP iodide influx fluorescence, ionomycin; normalized B-score (activity score, 25-100; higher = stronger inhibition) at 10 µM; hit rate 1.2% among 310,000; AID 588511, 2011;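 active means ratio plate-corrected score three or more library SD toward inhibition, starting fluorescence score within five deviations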;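 further: score derived from kinetic fluorescence span divided by baseline fluorescence per well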
TMEM16A reconf: TMEM16A chloride channel inhibitors, confirmation, cell-based, re-confirmation. AID 652189, 2013. shares compounds with ANO1 block. HEK293 TMEM16A/YFP-H148Q, iodide quench fluorescence; ionomycin added to raise cell calcium. inhibition, % at 10 µM. hit rate 39% among 2,300;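 active means mean duplicate percent inhibition, scaled so buffer wells are 0 and the reference blocker 100, over three buffer SD above buffer mean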
HEK293 Ca mobil: calcium mobilization in TMEM16A/YFP HEK293 cells, confirmation, counter-screen for TMEM16A inhibitor project; AID 652231, 2013; shares compounds with ANO1 block; Fluo4 calcium mobilization; hit rate 2% among 2,300; calcium response (% of ionomycin), % at 10 µM;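 active means duplicate-averaged calcium signal over 20% of the ionomycin maximum, relative to buffer baseline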;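 further: each well's signal is peak minus trough fluorescence divided by its pre-addition baseline; 0% = buffer wells and 100% = ionomycin wells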
Parental YFP cnt: iodide YFP quench changes in parental YFP-HEK293, counter-screen for TMEM16A inhibitor project, cell-based | shares compounds with ANO1 block | 2,300 tested, under 10 active | AID 652233, 2013 | YFP ratio F(max-min)/F0 at 10 µM | ionomycin;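 active means yellow fluorescent protein signal ratio exceeding the buffer control mean by over 5 SD of those controls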;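 further: ratio is mean of duplicate wells from kinetic YFP trace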
ClC-1 inh: ClC-1 chloride channel inhibition, selectivity assay for TMEM16A inhibitor project, cell-based, voltage-dependent ClC-1 | CHO ClC-1-YFP, iodide influx fluorescence quench; iodide control reads 0, buffer control 100 | 2,300 tested, under 10 active | ratio percent, % at 10 µM | shares compounds with ANO1 block;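 active means duplicate-mean ratio percent above the mean of iodide-only control wells, which defines zero, plus 5 of their SD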;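 further: higher percent means stronger block of ClC-1 iodide influx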
Starred values were filed as active, the others as inactive; i = inactive; nt = no result given.

SMILES	CRFR2-BP ag	TAAR1 agonist	TMEM16A act	TAAR1 antag	CRFR2-BP antag	ANO1 block	TMEM16A reconf	HEK293 Ca mobil	Parental YFP cnt	ClC-1 inh
Cc1cc(F)ccc1S(=O)(=O)Nc1ccccc1C(=O)Nc1ccccc1N1CCOCC1	4	7	i	-4	13	25*	i	i	-1.1	-16
COc1ccccc1Cn1c(=O)oc2ccc(C)cc21	-2	0	i	-10	-17	i	nt	nt	nt	nt
COc1ccccc1/C=C1\SC(=S)N(NS(=O)(=O)c2ccc(C)cc2)C1=O	7	3	i	9	6	i	nt	nt	nt	nt
CC(C)C[C@H]1CNC(=O)C(=O)N1C[C@@H]1CCCN1C[C@H](Cc1ccccc1)N1C[C@H](Cc2ccccc2)N(CC2CCCCC2)C(=O)C1=O	nt	0	nt	-2	nt	nt	nt	nt	nt	nt
CNC(=O)c1sc(N2N=C3/C(=C/c4ccccc4)CCCC3C2c2ccccc2)nc1C (stereo not given)	64*	nt	i	nt	-56	100*	46%*	58%*	-0.92	-6
C=CC[C@@H](CC(=O)N[C@H](CO)Cc1ccccc1)C(=O)N[C@H](COC(=O)[C@H](CC=C)CC(=O)OC(C)(C)C)Cc1c[nH]c2ccccc12	4	21	i	34	-7	nt	nt	nt	nt	nt
O=C(CNC(=O)c1cccc(F)c1)N/N=C/c1cccc([N+](=O)[O-])c1	-3	-1	i	0	2	i	nt	nt	nt	nt
COc1ccc(NC(=O)c2sc3ncn(CC(=O)N4CCN(c5ccccn5)CC4)c(=O)c3c2C)c(OC)c1	0	4	i	-4	-11	25*	i	i	-1	-10
Cn1c(SCC(=O)Nc2ccc3c(c2)OCCO3)nnc1-c1ccco1	-1	16	i	-15	6	100*	i	i	-1	-22
CC1=NN(c2ccccc2)C(=O)/C1=C\C=C1\N(C)c2ccccc2C1(C)C	46	54*	i	19	-99	i	30%*	i	-0.82	4
NC(=O)[C@@H]1[C@@H]2C(=O)N(c3ccc(F)cc3)C(=O)[C@@H]2[C@H]2C=Cc3ccccc3N21	6	2	i	-4	-16	i	20%*	i	-1	-5
Cn1nc(CC(=O)Nc2ccc3c(c2)OCCO3)c2ccccc2c1=O	2	6	i	26	4	25*	i	i	-1	-12
Cc1ccccc1-c1nc(-c2ccc(NC(=O)c3cccs3)cc2)no1	0	7	i	34	20	i	i	i	-1	-7
COc1ccc(C)cc1NC(=O)CSc1nnc(COc2ccc(C)cc2)n1Cc1ccco1	1	6	i	16	-3	25*	i	i	-1.1	-14
O=S(=O)(c1ccc2c(c1)OCCO2)N1CCN(c2ncnc3sccc23)CC1	0	10	i	13	23	25*	17%*	i	-1.1	-19
O=C(Nc1ccncc1)c1ccc(Cl)c(S(=O)(=O)N2CCc3ccccc32)c1	1	15	i	63*	-14	25*	32%*	i	-1.1	-30
O=C(Nc1ccc(Br)cc1)c1ccc(F)c(S(=O)(=O)N2CCN(c3ccccn3)CC2)c1	3	9	i	40	-31	25*	i	i	-1.1	-16
Cc1cccc(OCCCSc2nc3ccc(C)cc3[nH]2)c1	-1	0	i	8	19	100*	33%*	i	-1	-14
CSc1ccc(S(=O)(=O)NCC(=O)OCC(=O)N(C)Cc2ccccc2)cc1[N+](=O)[O-]	0	4	i	12	13	i	nt	nt	nt	nt
CNC(=O)c1sc(N2N=C3/C(=C\c4ccccc4)CCCC3C2c2ccccc2)nc1C (stereo not given)	43	3	i	36	-38	nt	nt	nt	nt	nt
C[C@H](CO)N1C[C@H](C)[C@@H](CN(C)S(=O)(=O)c2ccccc2)Oc2c(NC(=O)Nc3ccccc3)cccc2C1=O	1	9	nt	48	6	nt	nt	nt	nt	nt
COCCCNC(=O)C[C@H]1C[C@H](C(=O)N2CCOCC2)[C@@]2(CCC3CCCC3)c3[nH]c4ccc(Cl)cc4c3CCN2C1=O	22	1	nt	-21	-8	nt	nt	nt	nt	nt
COc1cc(C(=O)NCCC2=CCCCC2)ccc1OCc1c(C)noc1C	0	1	i	-22	-4	nt	nt	nt	nt	nt
Nc1ncnc2c(C3OC(CO)C(O)C3O)scc12 (stereo not given)	-1	1	i	-18	7	nt	nt	nt	nt	nt
COC(OC)C1(CCc2ccccc2)NC(=O)NC1=O (stereo not given)	1	1	i	-8	1	nt	nt	nt	nt	nt
SMILES	CRFR2-BP ag	TAAR1 agonist	TMEM16A act	TAAR1 antag	CRFR2-BP antag	ANO1 block	TMEM16A reconf	HEK293 Ca mobil	Parental YFP cnt	ClC-1 inh
Cc1cc(Br)ccc1NC(=O)CN(C)C(=O)c1cc(S(=O)(=O)N(C)C)ccc1N1CCCC1	-2	2	i	-12	1	i	nt	nt	nt	nt
COc1cc(C(=O)N2CCCN(c3nc4cc(C)ccc4cc3C#N)CC2)cc(OC)c1OC	-2	8	nt	4	-6	i	nt	nt	nt	nt
CC1CN(S(=O)(=O)c2ccc(C(=O)Nc3nc(-c4cc5ccccc5o4)cs3)cc2)CC(C)O1 (stereo not given)	-1	13	i	27	-3	25*	i	i	-0.9	-17
CCn1c(SCC(=O)c2[nH]c(C)c(C(C)=O)c2C)nnc1-c1cccs1	1	22	i	21	3	25*	40%*	i	-0.86	-24
CC(OC(=O)c1cc(Br)ccc1O)C(=O)Nc1ccc(S(=O)(=O)N2CCCC2)cc1 (stereo not given)	15	13	i	52*	-3	100*	62%*	i	-1	-19
O=C(O)CCNS(=O)(=O)c1ccccc1	-2	3	i	-2	2	i	nt	nt	nt	nt
CCOC(=O)C(CSCC(=O)c1ccc(Cl)cc1)NC(=O)OC(C)(C)C (stereo not given)	-1	3	i	21	12	100*	i	i	-1	-4
Cc1cc2cc(CCNC(=O)CCCc3ccccc3)c(=O)[nH]c2cc1C	0	0	i	-29	3	i	nt	nt	nt	nt
